WT yeast gro inh: growth inhibition of WT strain, primary screen, mitochondrial fusion inhibitor project, WT and mutant strains, chemical genetic; 190,000 compounds, 2.1% hits; mitochondrial fusion phenotypic screen; AID 1362, 2008; inhibition, % at 10 µM; in the data active means inhibition above about 58%; tested in S. cerevisiae
L major viab: Leishmania major promastigote growth inhibition, primary screen; Leishmania major promastigotes, resazurin fluorescence viability; inhibition, % at 10 µM; 200,000 compounds, 9% hits; AID 1063, 2008;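 further: promastigotes grown with compound for 44 hours at 28 °C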
G6PDH CS: L. mesenteroides G6PDH inhibitors, counter-screen for G6PDH-coupled screening assays, biochemical, Leuconostoc mesenteroides enzyme | glucose-6-phosphate dehydrogenase [Leuconostoc mesenteroides] | Purified L. mesenteroides G6PDH, diaphorase/resazurin coupled fluorescence, 45 min | inhibition, % at 5 µM | 200,000 compounds, 0.12% hits
Diaphorase inh: diaphorase inhibitors and chemical oxidizers, primary screen, counter-screen for diaphorase-coupled primary assays, biochemical, uHTS, resorufin fluorescence. diaphorase resazurin-to-resorufin fluorescence, NADH, 16 min; bacterial (C. kluyveri) enzyme, not human. inhibition, % at 20 µM. 190,000 compounds, 0.69% hits. AID 1217, 2008;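 active means primary screen inhibition at 20 µM above a set limit, cut at about 50% in these data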
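Test system: bacterial diaphorase enzyme (C. kluyveri); Quantity: 0.14 U/mL diaphorase, enzyme working solution; Times: reaction incubation of 16 min at room temperature; Measured by: fluorescence of resorufin formed from resazurin, Ex 544/Em 590 nm; Benchmarks: positive control minus NADH, DMSO neutral control.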
Diaph act CS: compounds boosting diaphorase resazurin reduction – biochemical, uHTS, resorufin fluorescence, counter-screen for diaphorase-coupled primary assays, primary screen | Diaphorase/resazurin coupled assay, 16 min; hits give high values; 1 = vehicle wells, 0 = NADH-free wells | activation factor at 20 µM | 190,000 compounds, 0.005% hits;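 active means diaphorase activity raised at least twofold by the compound at 20 µM; inactive means activation factor below 2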
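Measured by – red resorufin fluorescence at 544/590 nm excitation/emission · Test system – Clostridium kluyveri diaphorase, purified enzyme · Incubation – reaction time 16 min, room temperature · Buffer or medium – 50 mM HEPES pH 7.4 with 4.542 mM MgCl2, 0.005% Tween 20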
Large screens that a line does not name were inactive. Shown are actives, neighbours in structure and some others; about 11% of the full set was active somewhere. Unless noted, no stated cut-off is given here; in the data, active means inhibition above about 50%; inactive means the rest.

Cc1cc(-n2cccn2)ccc1CN1CCN(C2CCCC2)C(CCO)C1 (configuration not stated)	L major viab 64.3
S=C(Nc1ccc(N2CCOCC2)cc1)Nc1ccc2nc(-c3ccco3)c(-c3ccco3)nc2c1	Diaphorase inh 64
CCOc1ccc(CNC(=S)N/N=C/c2ccc(OC)c(OC)c2)cc1	none
CCCCc1nc2ccccc2c(=O)n1NC(=O)c1c(O)c2ccccc2n(C)c1=O	L major viab 73.1 (no result: Diaphorase inh, Diaph act CS)
O=C(COC(=O)C1CCN(S(=O)(=O)c2ccccc2C(F)(F)F)CC1)NCc1ccc(F)cc1	none
CC(C)(C)NS(=O)(=O)c1ccc(Oc2ncc(C(F)(F)F)cc2Cl)cc1	none
COc1ccc(CNC(=S)Nc2ccc(OC)cc2)cc1	L major viab 51.9
CN1CCN(c2ccc(NC(=O)COc3ccccc3Cl)cc2)CC1	L major viab 100.4
COc1ccc(/C=C/C(O)=C2/C(=O)NC3(C)CC2c2ccccc2O3)c(OC)c1OC (configuration not stated)	none
Cc1ccc(N2NC(C)(c3cccs3)NC2=S)cc1 (configuration not stated)	L major viab 89
Cc1ccccc1N=Cc1cccc(O)c1O	G6PDH CS 51.7, Diaphorase inh 82.7
O=C(CS(=O)(=O)Cc1ccccc1)N1CCN(Cc2ccc3c(c2)OCO3)CC1	L major viab 69
Cn1c(Cc2ccccc2)nnc1SCC(=O)N1CCN(c2ccccc2)CC1	none
S=C(Nc1ccc(Cl)cc1)c1nc2ccccc2s1	none
COc1cc(CNCCc2ccccc2)cc(Br)c1OCC(=O)Nc1ccccc1C	L major viab 100
CCc1nnc(NC(=O)CSc2nnc(CNc3ccc(C)cc3)n2C)s1	none
COc1ccc(Nc2nc(N3CCCC3)c3ccccc3n2)cc1	L major viab 100.4
CCOC(=O)C1CCN(C(=O)c2cc(S(=O)(=O)N3CCOCC3)c(Cl)cc2Cl)CC1	none
O=C(C1CCN(S(=O)(=O)c2ccccc2F)CC1)N1CCc2ccccc2C1	none
CC1Cc2ccccc2N1c1nc(C2CC2)nc2c1nnn2Cc1ccccc1 (configuration not stated)	none
COc1ccc(NC2=NCC(Cc3ccc(Br)cc3)S2)cc1 (configuration not stated)	L major viab 87.7
CC(C)(C)NC(=O)NC(=O)COC(=O)Cc1coc2ccc3ccccc3c12	WT yeast gro inh 70
O=C(NC(=S)Nc1ccc(S(=O)(=O)N2CCCCC2)cc1)c1cccs1	none
O=c1c2ccccc2n(Cc2cccc(F)c2)c(=O)n1C1CCCC1	WT yeast gro inh 76.3, L major viab 64.5
CCCCC(=O)Nc1ccc(C(=O)NNC(=S)NC(=O)c2cccs2)cc1	L major viab 62.4
COc1ccc(/C=N/NC(=O)CCN2CCN(c3ccccc3)CC2)c(OC)c1OC	none
CC(C)(C)c1ccc(/C([O-])=C(/C(=S)NCc2ccco2)[n+]2ccccc2)cc1	none
CCc1cccc2c(C(=O)COC(=O)/C=C/c3ccc(O)c(OC)c3)c[nH]c12	L major viab 99
Cc1ccccc1Oc1cc(NC(=O)Cn2cnc([N+](=O)[O-])c2)cc([N+](=O)[O-])c1	L major viab 97
Cc1cc(C)n(-c2nc(SCCN(C)C)c3c4c(sc3n2)CCCC4)n1	L major viab 100
CC(NC(=S)Nc1ccc(OC(F)F)c(Cl)c1)C(C)(C)C (configuration not stated)	none
COC(=O)C1=C(C)N(c2ccc(Cl)c(Cl)c2)C(=O)C1	L major viab 80
CCN(CC)S(=O)(=O)c1ccc(NC(=O)C(OC)c2ccccc2)cc1 (configuration not stated)	none
COc1ccc(CN(C(=O)c2ccc(-c3ccccc3)[nH]2)C(C(=O)NCC2CCCO2)c2ccc(C)o2)cc1 (configuration not stated)	none
CC(NC(=O)CNC(=S)N(Cc1ccccc1)Cc1cccnc1)c1ccccc1 (configuration not stated)	L major viab 65
O=c1[nH]c2ccc(Cl)cc2c(-c2ccccc2)c1N1CCOCC1	none
COc1cc(C2C(C#N)=C(N)N(c3ccc(F)cc3)C3=C2S(=O)(=O)CC3)ccc1O (configuration not stated)	none
COc1ccccc1C(=O)Oc1ccc(C(C)C)cc1	none
